Source: ChEMBL document CHEMBL3046864, “Synthesis and antifungal activity of a series of N-substituted [2-(2,4-dichlorophenyl)-3-(1,2,4-triazol-1-yl)]propylamines” (J Agric Food Chem, 2007)
Converted amounts (≈) assume the structure as drawn. The source made the active and inactive calls. The calls are words filed in the database; no cut-off is given here.

Tested on: Blumeria graminis
Experiment: Antifungal activity against Blumeria graminis f. sp. tritici infected in 125 ug/mL […] assessed as inhibition of wheat powdery mildew disease measured after 10 days post fungal inoculation
Assay type: functional
Settings: not given

Row | SMILES | inhibition (INH)
1 | C#CCN(CC#C)CC(Cn1cncn1)c1ccc(Cl)cc1Cl (stereo not given) | 35%
2 | FC(F)C(F)(F)OCC(Cn1cncn1)c1ccc(Cl)cc1Cl (stereo not given) [TETRACONAZOLE] | 100%
3 | Clc1ccc(C(CN(C2CC2)C2CC2)Cn2cncn2)c(Cl)c1 (stereo not given) | 60%
4 | C=CCN(CC=C)CC(Cn1cncn1)c1ccc(Cl)cc1Cl (stereo not given) | 30%
5 | Clc1ccc(C(CNC/C=C/c2ccccc2)Cn2cncn2)c(Cl)c1 (stereo not given) | 25%

Tested on: Fusarium graminearum
Experiment: Fungicidal activity against Fusarium graminearum assessed as inhibition of radial growth
Assay type: functional, organism-based
Settings: not given
In short: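 The Fusarium isolate came from the IPV collection and was kept on PDA. Radial growth was measured on PDA plates at 100–0.1 mg L-1. Percentage inhibition was taken from the mean difference between treated and control cultures. EC50 came from a probit plot of percentage inhibition against dose.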

Row | SMILES | EC50
6 | C/C=C/C(=O)NCC(Cn1cncn1)c1ccc(Cl)cc1Cl (stereo not given) | > 100 µg/mL
7 | O=C(NCC(Cn1cncn1)c1ccc(Cl)cc1Cl)c1ccccc1 (stereo not given) | > 100 µg/mL
8 | C#CCN(CC#C)CC(Cn1cncn1)c1ccc(Cl)cc1Cl (stereo not given) | 9 µg/mL (≈ 25.9 µM)
9 | CC(=O)NCC(Cn1cncn1)c1ccc(Cl)cc1Cl (stereo not given) | > 100 µg/mL
10 | Clc1ccc(C(CN(C2CC2)C2CC2)Cn2cncn2)c(Cl)c1 (stereo not given) | 55 µg/mL (≈ 157 µM)
11 | C=CCN(CC=C)CC(Cn1cncn1)c1ccc(Cl)cc1Cl (stereo not given) | > 100 µg/mL
12 | Clc1ccc(C(CNC/C=C/c2ccccc2)Cn2cncn2)c(Cl)c1 (stereo not given) | 26 µg/mL (≈ 67.1 µM)

Target: T1, Lanosterol 14-alpha demethylase (Mycosarcoma maydis) (UniProt P49602)
T1 sequence (whole entry): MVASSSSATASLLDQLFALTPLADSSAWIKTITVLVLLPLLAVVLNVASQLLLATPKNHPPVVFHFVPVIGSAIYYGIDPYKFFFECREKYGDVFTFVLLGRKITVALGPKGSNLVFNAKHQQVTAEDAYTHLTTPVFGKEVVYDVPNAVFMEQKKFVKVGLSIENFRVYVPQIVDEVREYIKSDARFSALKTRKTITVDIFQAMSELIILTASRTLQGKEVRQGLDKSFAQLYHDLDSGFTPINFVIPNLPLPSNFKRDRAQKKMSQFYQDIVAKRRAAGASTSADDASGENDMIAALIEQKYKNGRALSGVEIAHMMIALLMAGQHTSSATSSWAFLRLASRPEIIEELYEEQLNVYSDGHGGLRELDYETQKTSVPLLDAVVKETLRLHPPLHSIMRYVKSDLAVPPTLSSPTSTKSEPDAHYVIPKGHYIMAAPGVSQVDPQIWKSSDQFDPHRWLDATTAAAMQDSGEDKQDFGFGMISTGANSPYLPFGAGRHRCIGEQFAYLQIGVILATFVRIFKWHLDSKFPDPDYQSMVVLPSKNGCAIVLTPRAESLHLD
Experiment: Inhibition of 14alpha-demethylase in Ustilago maydis ATCC 14826 assessed as increase in 14-methyl sterols levels at 0.01 to 100 mg/L measured after 18 hr post compound treatment
Settings: not given
In short: (§1)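 U. maydis was grown in Coursen and Sisler broth with compound at 0.01–100 mg L-1 for 18 h. Sporidia were harvested by centrifugation, spiked with dihydrocholesterol as a known-amount standard, and saponified in 20% KOH in 60% ethanol for 1 h at 90 °C. The unsaponifiable fraction, including squalene and 14-methyl sterols, was analysed by capillary GC-FID and GC-MS.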

Row | SMILES | inhibition
13 | C=CCN(CC=C)CC(Cn1cncn1)c1ccc(Cl)cc1Cl (stereo not given) | Active

Tested on: Puccinia recondita
Experiment: Antifungal activity against Puccinia recondita infected 125 ug/mL compound […] assessed as inhibition of wheat brown rust disease measured after 10 days post fungal inoculation
Assay type: functional
Settings: not given

Row | SMILES | inhibition (INH)
14 | C#CCN(CC#C)CC(Cn1cncn1)c1ccc(Cl)cc1Cl (stereo not given) | 15%
15 | FC(F)C(F)(F)OCC(Cn1cncn1)c1ccc(Cl)cc1Cl (stereo not given) [TETRACONAZOLE] | 100%
16 | Clc1ccc(C(CN(C2CC2)C2CC2)Cn2cncn2)c(Cl)c1 (stereo not given) | 10%
17 | C=CCN(CC=C)CC(Cn1cncn1)c1ccc(Cl)cc1Cl (stereo not given) | 25%
18 | Clc1ccc(C(CNC/C=C/c2ccccc2)Cn2cncn2)c(Cl)c1 (stereo not given) | 20%

Tested on: Phytophthora infestans
Experiment: Antifungal activity against Phytophthora infestans infected 125 ug/mL compound pre-treated six-leaves stage tomato plant seedlings assessed as inhibition of disease measured after 7 days post fungal inoculation
Assay type: functional
Settings: not given
In short: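 Preventive application before inoculation. Tomato plants were sprayed with a P. infestans zoosporangia suspension (5 × 10^4 mL-1). Plants were held 24 h at 20 ± 1 °C and 100% RH, then moved to a greenhouse at 23 ± 1 °C and 70 ± 10% RH. Diseased leaf area was scored 7 days after inoculation against nontreated plants to give percentage disease inhibition.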

Row | SMILES | inhibition (INH)
19 | C#CCN(CC#C)CC(Cn1cncn1)c1ccc(Cl)cc1Cl (stereo not given) | 0%
20 | FC(F)C(F)(F)OCC(Cn1cncn1)c1ccc(Cl)cc1Cl (stereo not given) [TETRACONAZOLE] | 0%
21 | Clc1ccc(C(CN(C2CC2)C2CC2)Cn2cncn2)c(Cl)c1 (stereo not given) | 0%
22 | C=CCN(CC=C)CC(Cn1cncn1)c1ccc(Cl)cc1Cl (stereo not given) | 0%
23 | Clc1ccc(C(CNC/C=C/c2ccccc2)Cn2cncn2)c(Cl)c1 (stereo not given) | 0%

Tested on: Ustilago maydis
Experiment: Fungicidal activity against Ustilago maydis ATCC 14826 assessed as inhibition of fungal cell count
Assay type: functional, organism-based
Settings: Mycosarcoma maydis
In short: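 U. maydis ATCC 14826 broth cultures were grown in Coursen and Sisler broth with compound. Growth was estimated by sporidial cell count at the end of treatment and expressed as % inhibition versus the untreated control.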

Row | SMILES | EC50
24 | C/C=C/C(=O)NCC(Cn1cncn1)c1ccc(Cl)cc1Cl (stereo not given) | 20.7 µg/mL (≈ 61 µM)
25 | O=C(NCC(Cn1cncn1)c1ccc(Cl)cc1Cl)c1ccccc1 (stereo not given) | 1.9 µg/mL (≈ 5.06 µM)
26 | C#CCN(CC#C)CC(Cn1cncn1)c1ccc(Cl)cc1Cl (stereo not given) | 0.14 µg/mL (≈ 0.403 µM)
27 | CC(=O)NCC(Cn1cncn1)c1ccc(Cl)cc1Cl (stereo not given) | 60 µg/mL (≈ 192 µM)
28 | Clc1ccc(C(CN(C2CC2)C2CC2)Cn2cncn2)c(Cl)c1 (stereo not given) | 0.02 µg/mL (≈ 0.0569 µM)
29 | C=CCN(CC=C)CC(Cn1cncn1)c1ccc(Cl)cc1Cl (stereo not given) | 0.22 µg/mL (≈ 0.626 µM)
30 | Clc1ccc(C(CNC/C=C/c2ccccc2)Cn2cncn2)c(Cl)c1 (stereo not given) | 1.4 µg/mL (≈ 3.61 µM)

Tested on: Botrytis cinerea
Experiment: Fungicidal activity against Botryotinia fuckeliana assessed as inhibition of radial growth
Assay type: functional, organism-based
Settings: not given
In short: (§2)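 Strains from the IPV collection were maintained on potato dextrose agar. Radial growth on PDA was measured at 100–0.1 mg L-1. % inhibition was taken from the mean difference between treated and control cultures relative to control. % inhibition was plotted on a probit scale against dose to give EC50.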

Row | SMILES | EC50
31 | C/C=C/C(=O)NCC(Cn1cncn1)c1ccc(Cl)cc1Cl (stereo not given) | > 100 µg/mL
32 | O=C(NCC(Cn1cncn1)c1ccc(Cl)cc1Cl)c1ccccc1 (stereo not given) | 100 µg/mL (≈ 266 µM)
33 | C#CCN(CC#C)CC(Cn1cncn1)c1ccc(Cl)cc1Cl (stereo not given) | 4.9 µg/mL (≈ 14.1 µM)
34 | CC(=O)NCC(Cn1cncn1)c1ccc(Cl)cc1Cl (stereo not given) | > 100 µg/mL
35 | FC(F)C(F)(F)OCC(Cn1cncn1)c1ccc(Cl)cc1Cl (stereo not given) [TETRACONAZOLE] | 0.04 µg/mL (≈ 0.107 µM)
36 | Clc1ccc(C(CN(C2CC2)C2CC2)Cn2cncn2)c(Cl)c1 (stereo not given) | 7.5 µg/mL (≈ 21.4 µM)
37 | C=CCN(CC=C)CC(Cn1cncn1)c1ccc(Cl)cc1Cl (stereo not given) | 10 µg/mL (≈ 28.5 µM)
38 | Clc1ccc(C(CNC/C=C/c2ccccc2)Cn2cncn2)c(Cl)c1 (stereo not given) | 42 µg/mL (≈ 108 µM)

Tested on: Oculimacula yallundae
Experiment: Fungicidal activity against Oculimacula yallundae assessed as inhibition of radial growth
Assay type: functional, organism-based
Settings: not given
In short: as §2

Row | SMILES | EC50
39 | C/C=C/C(=O)NCC(Cn1cncn1)c1ccc(Cl)cc1Cl (stereo not given) | > 100 µg/mL
40 | O=C(NCC(Cn1cncn1)c1ccc(Cl)cc1Cl)c1ccccc1 (stereo not given) | 80.3 µg/mL (≈ 214 µM)
41 | C#CCN(CC#C)CC(Cn1cncn1)c1ccc(Cl)cc1Cl (stereo not given) | 2.8 µg/mL (≈ 8.06 µM)
42 | CC(=O)NCC(Cn1cncn1)c1ccc(Cl)cc1Cl (stereo not given) | > 100 µg/mL
43 | Clc1ccc(C(CN(C2CC2)C2CC2)Cn2cncn2)c(Cl)c1 (stereo not given) | 1.2 µg/mL (≈ 3.42 µM)
44 | C=CCN(CC=C)CC(Cn1cncn1)c1ccc(Cl)cc1Cl (stereo not given) | 3.6 µg/mL (≈ 10.2 µM)
45 | Clc1ccc(C(CNC/C=C/c2ccccc2)Cn2cncn2)c(Cl)c1 (stereo not given) | 7.5 µg/mL (≈ 19.4 µM)

Target: T2, Squalene monooxygenase (Mycosarcoma maydis) (UniProt A0A0D1C8X8)
T2 sequence (whole entry): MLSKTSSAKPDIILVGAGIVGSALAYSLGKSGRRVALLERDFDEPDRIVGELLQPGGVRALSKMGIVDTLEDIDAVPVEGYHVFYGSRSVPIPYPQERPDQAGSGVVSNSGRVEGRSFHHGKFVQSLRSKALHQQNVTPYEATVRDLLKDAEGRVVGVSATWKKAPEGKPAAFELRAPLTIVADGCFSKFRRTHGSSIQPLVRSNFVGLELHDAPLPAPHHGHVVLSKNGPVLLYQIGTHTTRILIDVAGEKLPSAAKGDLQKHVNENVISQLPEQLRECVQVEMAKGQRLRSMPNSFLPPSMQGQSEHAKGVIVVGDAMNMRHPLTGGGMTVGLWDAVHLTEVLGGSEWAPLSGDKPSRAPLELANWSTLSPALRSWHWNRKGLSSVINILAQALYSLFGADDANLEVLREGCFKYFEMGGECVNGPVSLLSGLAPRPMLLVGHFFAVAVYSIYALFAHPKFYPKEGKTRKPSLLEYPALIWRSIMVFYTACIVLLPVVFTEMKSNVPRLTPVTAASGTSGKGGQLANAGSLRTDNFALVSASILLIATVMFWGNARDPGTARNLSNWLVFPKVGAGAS
Experiment: Inhibition of squalene epoxidase in Ustilago maydis ATCC 14826 assessed as effect on squalene level at 0.01 to 100 mg/L measured after 18 hr post compound treatment
Settings: not given
In short: as §1

Row | SMILES | inhibition
46 | C=CCN(CC=C)CC(Cn1cncn1)c1ccc(Cl)cc1Cl (stereo not given) | inactive

Tested on: Pyrenophora teres
Experiment: Fungicidal activity against Pyrenophora teres assessed as inhibition of radial growth
Assay type: functional, organism-based
Settings: not given
In short: as §2

Row | SMILES | EC50
47 | C/C=C/C(=O)NCC(Cn1cncn1)c1ccc(Cl)cc1Cl (stereo not given) | > 100 µg/mL
48 | O=C(NCC(Cn1cncn1)c1ccc(Cl)cc1Cl)c1ccccc1 (stereo not given) | 11.5 µg/mL (≈ 30.6 µM)
49 | C#CCN(CC#C)CC(Cn1cncn1)c1ccc(Cl)cc1Cl (stereo not given) | 2.1 µg/mL (≈ 6.05 µM)
50 | CC(=O)NCC(Cn1cncn1)c1ccc(Cl)cc1Cl (stereo not given) | > 100 µg/mL
51 | Clc1ccc(C(CN(C2CC2)C2CC2)Cn2cncn2)c(Cl)c1 (stereo not given) | 5.5 µg/mL (≈ 15.7 µM)
52 | C=CCN(CC=C)CC(Cn1cncn1)c1ccc(Cl)cc1Cl (stereo not given) | 6.5 µg/mL (≈ 18.5 µM)
53 | Clc1ccc(C(CNC/C=C/c2ccccc2)Cn2cncn2)c(Cl)c1 (stereo not given) | 12 µg/mL (≈ 31 µM)

Tested on: Cercospora beticola
Experiment: Fungicidal activity against Cercospora beticola assessed as inhibition of radial growth
Assay type: functional, organism-based
Settings: not given
In short: as §2

Row | SMILES | EC50
54 | C/C=C/C(=O)NCC(Cn1cncn1)c1ccc(Cl)cc1Cl (stereo not given) | 60.5 µg/mL (≈ 178 µM)
55 | O=C(NCC(Cn1cncn1)c1ccc(Cl)cc1Cl)c1ccccc1 (stereo not given) | 2.5 µg/mL (≈ 6.66 µM)
56 | C#CCN(CC#C)CC(Cn1cncn1)c1ccc(Cl)cc1Cl (stereo not given) | 1.1 µg/mL (≈ 3.17 µM)
57 | CC(=O)NCC(Cn1cncn1)c1ccc(Cl)cc1Cl (stereo not given) | > 100 µg/mL
58 | Clc1ccc(C(CN(C2CC2)C2CC2)Cn2cncn2)c(Cl)c1 (stereo not given) | 0.4 µg/mL (≈ 1.14 µM)
59 | C=CCN(CC=C)CC(Cn1cncn1)c1ccc(Cl)cc1Cl (stereo not given) | 2.6 µg/mL (≈ 7.4 µM)
60 | Clc1ccc(C(CNC/C=C/c2ccccc2)Cn2cncn2)c(Cl)c1 (stereo not given) | 2.4 µg/mL (≈ 6.2 µM)
